Laboratory results taken from publication PMC2643122 (Molecular Microbiology, 2008).
Entries after “also recorded” stand apart in the source; their conditions may differ. Where no end group is shown, it is not given here.

What was measured:
Candida albicans = settings: cited from earlier work
DnaK = settings: 2001, cited from earlier work; for binding by bacterial DnaK related to uptake and killing: ref Kragol et al.
rSsa2p [1] = biological target: T1, rSsa2p (Candida albicans, UniProt P46587); assay: Limited thermolysin proteolysis of cross-linked rSsa2p–BHst 5 complexes; format: binding; settings: thermolysin 5 μg ml^−1, 30°C, 1 h; silver-stained 15% SDS-PAGE
C. albicans [2] = assay: Candidacidal assay of Hst 5; format: cell-based, Candida albicans
Outline: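 Strains (integrated at RP10 in ssa2Δ background) grown overnight in YPD with uridine 50 μg ml−1 at 30°C, washed twice in 10 mM NaPB, resuspended to 10^6 cells ml−1. Exposed to 15 μM Hst 5, 1 h, 30°C, 250 r.p.m. Diluted, 500 cells plated on YPD agar, 48 h room temperature. Percent death versus buffer-only cells. Three independent transformants per mutant; each assay repeated ≥3 times.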

C. albicans [3] = assay: Hst 5 translocation assay; format: cell-based, Candida albicans
Outline: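 Early log-phase cells (1 × 10^8) were washed twice and suspended in 1 ml 10 mM NaPB, then given biotinylated Hst 5 (15 μM final) for 30 min at room temperature. Washed cells were pelleted at 3 300 g, 4°C, glass-bead disrupted and spun 15 700 g, 10 min. Cytosolic protein (10 μg) was separated by 16% Tricine SDS-PAGE, blotted with streptavidin-HRP, detected by ECL and quantified densitometrically. Means ± standard errors of triplicate independent assays.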

rSsa2p [4] = biological target: T1, rSsa2p; assay: FPLC gel filtration determination of dissociation constants; format: binding
[5] = ref Li et al., 2006; cited from earlier work
human tissues = settings: discussion statement without its own reference; cited from earlier work
C. albicans Ssa2p = settings: ref Li et al., 2006; cited from earlier work
yeast cells = settings: ref Koshlukova et al., 2000; Vylkova et al., 2007; cited from earlier work

T1 sequence (P46587 whole entry): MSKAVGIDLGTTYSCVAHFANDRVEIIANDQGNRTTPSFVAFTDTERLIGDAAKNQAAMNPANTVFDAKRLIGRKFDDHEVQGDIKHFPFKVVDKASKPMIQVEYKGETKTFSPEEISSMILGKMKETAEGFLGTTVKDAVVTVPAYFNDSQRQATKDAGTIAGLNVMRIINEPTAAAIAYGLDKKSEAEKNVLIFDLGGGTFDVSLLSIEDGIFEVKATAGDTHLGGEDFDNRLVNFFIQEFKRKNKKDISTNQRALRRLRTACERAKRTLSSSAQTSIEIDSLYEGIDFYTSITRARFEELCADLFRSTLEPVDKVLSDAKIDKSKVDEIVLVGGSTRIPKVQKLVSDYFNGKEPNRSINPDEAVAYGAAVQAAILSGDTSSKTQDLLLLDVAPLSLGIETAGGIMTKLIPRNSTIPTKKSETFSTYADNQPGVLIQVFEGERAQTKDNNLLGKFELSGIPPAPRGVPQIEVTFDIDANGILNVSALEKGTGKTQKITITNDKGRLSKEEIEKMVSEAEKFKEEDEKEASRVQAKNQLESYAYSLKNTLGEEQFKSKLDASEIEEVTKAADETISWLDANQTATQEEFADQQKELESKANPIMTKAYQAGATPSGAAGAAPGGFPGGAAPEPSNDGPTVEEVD

human β defensin 2
killing of candidal cells via uptake mechanism involving Ssa proteins (Candida albicans; ref Vylkova et al., 2006): can kill candidal cells

pyrrhocoricin: cationic antimicrobial peptide (VDKGSYLPRPTPPRPIYNRN; ends and bridges not checked; UniProt P37362 1-20, looked up)
binding by bacterial DnaK related to uptake and killing (DnaK): shown to be related to their intracellular uptake and killing functions | probable interaction site on DnaK (DnaK; ref Otvos et al., 2000, Kragol et al.): C-terminal variable region of the lid domain outside the conventional peptide binding region

drosocin: cationic antimicrobial peptide (GKPRPYSPRPTSHPRPIRV; ends and bridges not checked; UniProt P36193 22-40, looked up)
binding by bacterial DnaK related to uptake and killing (DnaK): shown to be related to their intracellular uptake and killing functions

C[C@H](NC(=O)[C@H](Cc1cnc[nH]1)NC(=O)[C@H](CO)NC(=O)[C@@H](N)CC(=O)O)C(=O)N[C@@H](CCCCN)C(=O)N[C@@H](CCCNC(=N)N)C(=O)N[C@@H](Cc1cnc[nH]1)C(=O)N[C@@H](Cc1cnc[nH]1)C(=O)NCC(=O)N[C@@H](Cc1ccc(O)cc1)C(=O)N[C@@H](CCCCN)C(=O)N[C@@H](CCCNC(=N)N)C(=O)N[C@@H](CCCCN)C(=O)N[C@@H](Cc1ccccc1)C(=O)N[C@@H](Cc1cnc[nH]1)C(=O)N[C@@H](CCC(=O)O)C(=O)N[C@@H](CCCCN)C(=O)N[C@@H](Cc1cnc[nH]1)C(=O)N[C@@H](Cc1cnc[nH]1)C(=O)N[C@@H](CO)C(=O)N[C@@H](Cc1cnc[nH]1)C(=O)N[C@@H](CCCNC(=N)N)C(=O)NCC(=O)N[C@@H](Cc1ccc(O)cc1)C(=O)O [Hst 5, Histatin 5]
effect of binding on thermolysin digestion sites of rSsa2p (rSsa2p [1]): substantially alters available thermolysin digestion sites exposed for enzymatic cleavage | reduction in cellular killing, Ssa2 150−156 mutant strain (C. albicans [2]; P1 mutant Ssa2(150−156A3) as printed, 15 μM Hst 5, 1 h at 30°C): approximately 20% | loss of killing function, Ssa2(150−156A4) strain (C. albicans [2]; P1 mutant, result in words, 15 μM Hst 5, 1 h at 30°C): mild to moderate loss of function | killing, Ssa2(334−338A3) strain (C. albicans [2]; T2 mutant with defective cell wall secretion of Ssa2p, 15 μM Hst 5, 1 h at 30°C): reduced Hst 5 translocation and killing to levels of the ssa2Δ knockout; also recorded: significant loss of cytotoxic and transport functions | killing, Ssa2(131−135A3) strain (C. albicans [2]; downstream T1 mutant, 15 μM Hst 5, 1 h at 30°C): reduced, but did not prevent Hst 5 killing and intracellular uptake; also recorded: mild to moderate loss of function | effect of mutations within Ssa2(342–355) on killing (C. albicans [2]; spot 32 region, data not shown): did not alter Hst 5 killing or translocation | time course of translocation (C. albicans [3]; BHst 5 15 μM, NaPB, room temperature): Translocation happens very rapidly following only 5 min incubation; also recorded: the majority of Hst 5 is translocated intracellularly after 30 min | reduction in Hst 5 translocation, Ssa2 150−156 mutant strain (C. albicans [3]; P1 mutant Ssa2(150−156A3) as printed, BHst 5 15 μM): approximately 20% | intracellular translocation, Ssa2(334−338A3) strain (C. albicans [3]; T2 mutant with defective cell wall secretion of Ssa2p, BHst 5 15 μM): reduced Hst 5 translocation and killing to levels of the ssa2Δ knockout | intracellular translocation, Ssa2(131−135A3) strain (C. albicans [3]; downstream T1 mutant, BHst 5 15 μM): reduced, but did not prevent Hst 5 killing and intracellular uptake | effect of mutations within Ssa2(342–355) on translocation (C. albicans [3]; spot 32 region, data not shown): did not alter Hst 5 killing or translocation | uptake in Ssa2p deletion mutants (C. albicans [3]; ssa2Δ): reduced but measurable uptake | competition for nucleotide binding sites in Ssa2p (rSsa2p [4]; gel filtration with ATP or ADP): does not compete for nucleotide binding sites in Ssa2p | fold improvement of binding affinity by nucleotides (rSsa2p [4]; presence of nucleotides, gel filtration): 10 -fold | resistance of SSA1 knockouts to Hst 5 (Candida albicans; SSA1 knockout, ref Li et al., 2006): only mildly resistant | intracellular uptake and killing in C. albicans SSA2 deletion mutants (Candida albicans; SSA2 deletion, ref Li et al., 2006): significantly reduced | fungicidal activity for Candida albicans and other fungal pathogens (Candida albicans; associated with oral candidiasis, background statement without its own reference): strongly fungicidal | inhibition of Hst 5 killing by drugs blocking endocytosis (Candida albicans; pre-treatment of cells, ref Zhu et al., 2006): inhibited by pre-treatment of cells with drugs blocking endocytosis | salt sensitivity (Candida albicans; ref Dong et al., 2003, Jang et al., 2008): salt sensitive | self-aggregation [5]: high propensity for self-aggregation | toxicity to human tissues (human tissues): without being toxic to human tissues | association with Ssa2p compared with Ssa1p (C. albicans Ssa2p): stronger association | selective leakage of intracellular ions and ATP (yeast cells): induces selective leakage of intracellular ions and ATP from yeast cells
